Reference: ChEMBL document CHEMBL1127343, “"Glycylcyclines". 3. 9-Aminodoxycyclinecarboxamides” (1994)
≈ marks a conversion by molar mass, not a printed value. Where a SMILES comes first, the peptide text is derived from it. The star is where a group is joined. X1 = C[C@H]1c2ccc(N*)c(O)c2C(=O)C2=C(O)[C@]3(O)C(O)=C(C(N)=O)C(=O)[C@@H](N(C)C)C3[C@@H](O)C21

Experiments:
Assay type in all cases: functional
[1] = system: Escherichia coli; experiment: In vitro antibacterial activity was measured on gram negative bacteria Escherichia coli UBMS 90-4 tet-M (ribosomal protection) cell lines
Procedure, shortened: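 Agar dilution MIC on Mueller-Hinton II agar. Inoculum (1–5) × 10^5 CFU/mL, drug range 32–0.004 μg/mL. Plates incubated 18 h at 35 °C in a forced-air incubator. MIC is the lowest concentration that inhibits growth. The strain panel covered tetracycline-sensitive and -resistant strains. Tetracycline, minocycline and doxycycline were run as standards in each assay.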

[2] = system: Escherichia coli; experiment: In vitro antibacterial activity was measured on gram negative bacteria Escherichia coli UBMS 90-5 sensitive cell lines
Procedure, shortened: (§1)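 MIC by agar dilution on Mueller-Hinton II agar; inoculum (1–5) × 10^5 CFU/mL; antibiotic range 32–0.004 μg/mL; plates incubated 18 h at 35 °C in forced-air incubator. MIC taken as lowest concentration inhibiting growth. Tetracycline, minocycline and doxycycline run as standards in each assay.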

[3] = system: Staphylococcus aureus; experiment: In vitro antibacterial activity was measured on gram positive bacteria Staphylococcus aureus UBMS 90-1 tet-M (ribosomal protection) cell lines; procedure, shortened: as §1
[4] = system: Staphylococcus aureus; experiment: In vitro antibacterial activity was measured on gram positive bacteria Staphylococcus aureus UBMS 90-3 sensitive cell lines; procedure, shortened: as §1
[5] = system: Staphylococcus aureus; experiment: In vitro antibacterial activity was measured on gram positive bacteria Staphylococcus aureus smith cell lines; procedure, shortened: as §1
[6] = system: Escherichia coli; experiment: In vitro antibacterial activity was measured on gram negative bacteria Escherichia coli J3272 tet-C(efflux resistance) cell lines
[7] = system: Escherichia coli; experiment: In vitro antibacterial activity was measured on gram negative bacteria Escherichia coli PRP-1 tet-a(efflux resistance) cell lines
[8] = system: Escherichia coli; experiment: In vitro antibacterial activity was measured on gram negative bacteria Escherichia coli UBMS 88-1 tet-B(efflux resistance) cell lines
[9] = system: Staphylococcus aureus; experiment: In vitro antibacterial activity was measured on gram positive bacteria Staphylococcus aureus UBMS 88-7 tet-k(efflux resistance) cell lines

Row | SMILES | MIC [1] [µg/mL] | MIC [2] [µg/mL] | MIC [3] [µg/mL] | MIC [4] [µg/mL] | MIC [5] [µg/mL] | MIC [6] [µg/mL] | MIC [7] [µg/mL] | MIC [8] [µg/mL] | MIC [9] [µg/mL]
1 | CC(C)C[C@H](NC(=O)[C@H](CC(C)C)NC(=O)[C@H](CC(C)C)NC(=O)[C@@H](N)CC(C)C)C(=O)Nc1ccc2c(c1O)C(=O)C1=C(O)[C@]3(O)C(O)=C(C(N)=O)C(=O)[C@@H](N(C)C)C3[C@@H](O)C1[C@H]2C (some centres undefined) (H-LLLL-X1) | > 32 | > 32 | > 32 | 32 (≈ 35.1 µM) | 16 (≈ 17.5 µM) |  |  |  | 
2 | C[C@H]1c2ccc(NC(=O)CN(C)C)c(O)c2C(=O)C2=C(O)[C@]3(O)C(O)=C(C(N)=O)C(=O)[C@@H](N(C)C)C3[C@@H](O)C21 (some centres undefined) | 0.25 (≈ 0.459 µM) | 0.5 (≈ 0.918 µM) | 0.5 (≈ 0.918 µM) | 0.12 (≈ 0.22 µM) | 0.25 (≈ 0.459 µM) | 8 (≈ 14.7 µM) | 2 (≈ 3.67 µM) | 1 (≈ 1.84 µM) | 4 (≈ 7.35 µM)
3 | CC(C)C[C@@H](N)C(=O)Nc1ccc2c(c1O)C(=O)C1=C(O)[C@]3(O)C(O)=C(C(N)=O)C(=O)[C@@H](N(C)C)C3CC1C2 (some centres undefined) | 8 (≈ 14.7 µM) | 8 (≈ 14.7 µM) | 16 (≈ 29.5 µM) | 8 (≈ 14.7 µM) | 8 (≈ 14.7 µM) |  |  |  | 
4 | CCN(CC)CC(=O)Nc1ccc2c(c1O)C(=O)C1=C(O)[C@]3(O)C(O)=C(C(N)=O)C(=O)[C@@H](N(C)C)C3[C@@H](O)C1[C@H]2C (some centres undefined) | 0.5 (≈ 0.873 µM) | 0.5 (≈ 0.873 µM) | 2 (≈ 3.49 µM) | 0.12 (≈ 0.21 µM) | 0.25 (≈ 0.437 µM) | 2 (≈ 3.49 µM) | 4 (≈ 6.99 µM) | 1 (≈ 1.75 µM) | 1 (≈ 1.75 µM)
5 | C[C@H]1c2ccc(NC(=O)[C@@H](N)CCC(=O)O)c(O)c2C(=O)C2=C(O)[C@]3(O)C(O)=C(C(N)=O)C(=O)[C@@H](N(C)C)C3[C@@H](O)C21 (some centres undefined) | > 32 | > 32 | > 32 | 32 (≈ 54.4 µM) | > 32 |  |  |  | 
6 | CN(C)c1ccc(O)c2c1CC1C[C@H]3[C@H](N(C)C)C(=O)C(C(N)=O)=C(O)[C@@]3(O)C(=O)C1=C2O (some centres undefined) | > 32 | 1 (≈ 2.19 µM) | 4 (≈ 8.74 µM) | 0.06 (≈ 0.131 µM) | 0.12 (≈ 0.262 µM) |  |  |  | 
7 | CC(C)C[C@H](N)C(=O)NCC(=O)Nc1ccc2c(c1O)C(=O)C1=C(O)[C@]3(O)C(O)=C(C(N)=O)C(=O)[C@@H](N(C)C)C3[C@@H](O)C1[C@H]2C (some centres undefined) | > 32 | > 32 | > 32 | > 32 | 16 (≈ 25.4 µM) |  |  |  | 
8 | CN(C)[C@@H]1C(O)=C(C(N)=O)C(=O)[C@@]2(O)C(O)=C3C(=O)c4c(O)cccc4C[C@H]3C[C@@H]12 [SANCYCLINE] | 16 (≈ 38.6 µM) | 2 (≈ 4.83 µM) | 2 (≈ 4.83 µM) | 0.25 (≈ 0.603 µM) | 0.25 (≈ 0.603 µM) | 4 (≈ 9.65 µM) | 8 (≈ 19.3 µM) |  | 4 (≈ 9.65 µM)
9 | C[C@H]1c2ccc(NC=O)c(O)c2C(=O)C2=C(O)[C@]3(O)C(O)=C(C(N)=O)C(=O)[C@@H](N(C)C)C3[C@@H](O)C21 (some centres undefined) | > 32 | 2 (≈ 4.1 µM) | > 32 | 0.12 (≈ 0.246 µM) | 0.12 (≈ 0.246 µM) |  |  |  | 
10 | C[C@H]1c2ccc(NC(=O)[C@@H](N)CCCCN)c(O)c2C(=O)C2=C(O)[C@]3(O)C(O)=C(C(N)=O)C(=O)[C@@H](N(C)C)C3[C@@H](O)C21 (some centres undefined) | > 32 | > 32 | > 32 | > 32 | > 32 |  |  |  | 16 (≈ 27.2 µM)
11 | CC(C)C[C@H](NC(=O)CN)C(=O)Nc1ccc2c(c1O)C(=O)C1=C(O)[C@]3(O)C(O)=C(C(N)=O)C(=O)[C@@H](N(C)C)C3[C@@H](O)C1[C@H]2C (some centres undefined) | > 32 | > 32 | > 32 | > 32 | 16 (≈ 25.4 µM) |  |  |  | 
12 | CCCCNCC(=O)Nc1ccc2c(c1O)C(=O)C1=C(O)[C@]3(O)C(O)=C(C(N)=O)C(=O)[C@@H](N(C)C)C3[C@@H](O)C1[C@H]2C (some centres undefined) | 1 (≈ 1.75 µM) | 0.5 (≈ 0.873 µM) | 4 (≈ 6.99 µM) | 0.25 (≈ 0.437 µM) | 0.5 (≈ 0.873 µM) |  | 4 (≈ 6.99 µM) |  | 8 (≈ 14 µM)
13 | C[C@H]1c2ccc(NC(=O)[C@@H](N)Cc3c[nH]c4ccccc34)c(O)c2C(=O)C2=C(O)[C@]3(O)C(O)=C(C(N)=O)C(=O)[C@@H](N(C)C)C3[C@@H](O)C21 (some centres undefined) | 4 (≈ 6.2 µM) | 8 (≈ 12.4 µM) | 4 (≈ 6.2 µM) | 2 (≈ 3.1 µM) | 1 (≈ 1.55 µM) | 32 (≈ 49.6 µM) | 16 (≈ 24.8 µM) |  | 16 (≈ 24.8 µM)
14 | COC(=O)Nc1ccc2c(c1O)C(=O)C1=C(O)[C@]3(O)C(O)=C(C(N)=O)C(=O)[C@@H](N(C)C)C3[C@@H](O)C1[C@H]2C (some centres undefined) | > 32 | > 32 | 16 (≈ 30.9 µM) | 0.06 (≈ 0.116 µM) | 0.06 (≈ 0.116 µM) |  |  |  | 4 (≈ 7.73 µM)
15 | CC(C)C[C@H](NC(=O)[C@@H](N)CC(C)C)C(=O)Nc1ccc2c(c1O)C(=O)C1=C(O)[C@]3(O)C(O)=C(C(N)=O)C(=O)[C@@H](N(C)C)C3[C@@H](O)C1[C@H]2C (some centres undefined) | > 32 | > 32 | 4 (≈ 5.83 µM) | 4 (≈ 5.83 µM) | 8 (≈ 11.7 µM) |  |  |  | 32 (≈ 46.7 µM)
